From ChEMBL document CHEMBL1142406, “2-Heteroarylimino-5-benzylidene-4-thiazolidinones analogues of 2-thiazolylimino-5-benzylidene-4-thiazolidinones with antimicrobial activity: synthesis and structure-activity relationship” (2008)
≈ marks a conversion by molar mass, not a printed value. Calls of active or inactive are those of the source. No cut-off for these calls is given here.

How the values were obtained:
Micrococcus luteus = assay: Antimicrobial activity against Sarcina lutea by broth dilution technique; type: functional
In short: (§1)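 Broth dilution in Mueller Hinton Broth. Compounds are dissolved in DMSO (never above 1% v/v final) and serially diluted. MIC is the lowest concentration giving complete growth inhibition.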

Streptococcus agalactiae = assay: Antimicrobial activity against Streptococcus agalactiae by broth dilution technique; type: functional; in short: as §1
Enterococcus faecalis = assay: Antimicrobial activity against Streptococcus faecalis by broth dilution technique; type: functional; in short: as §1
Saccharomyces cerevisiae [1] = assay: Antimicrobial activity against Saccharomyces cerevisiae ATCC 9763 upto 100 ug/ml by broth dilution technique; type: functional, organism-based
In short: (§2)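 Fungi are tested by Sabouraud Liquid Medium dilution. Compounds are in DMSO, with DMSO at most 1% v/v final. Inoculum is 1×10³ fungi/mL, incubated 48 h at 30 °C. MIC is the lowest concentration completely inhibiting growth. For MFC, 100 µL of clear mixtures is subcultured into 1 mL fresh medium and read after 48 h at 30 °C.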

Staphylococcus aureus [2] = assay: Antimicrobial activity against Staphylococcus aureus ATCC 25923 by broth dilution technique; type: functional; in short: as §1
Priestia megaterium = assay: Antimicrobial activity against Bacillus megaterium by broth dilution technique; type: functional; in short: as §1
Haemophilus influenzae = assay: Antimicrobial activity against Haemophilus influenzae by broth dilution technique; type: functional
In short: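 Haemophilus Test Medium broth dilution. Compounds in DMSO are added to final dilutions, with DMSO at most 1% v/v. MIC is the lowest concentration completely inhibiting growth.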

[3] = tested on: Staphylococcus epidermidis; assay: Antimicrobial activity against Staphylococcus epidermidis ATCC 12228 by broth dilution technique
Bacillus subtilis = assay: Antimicrobial activity against Bacillus subtilis ATCC 6633 by broth dilution technique; type: functional; in short: as §1
Enterococcus faecium = assay: Antimicrobial activity against Streptococcus faecium by broth dilution technique; type: functional; in short: as §1
Candida tropicalis [4] = assay: Antimicrobial activity against Candida tropicalis ATCC 1369 upto 100 ug/ml by broth dilution technique; type: functional, organism-based; in short: as §2
Staphylococcus aureus [5] = assay: Antimicrobial activity against penicillin-resistant Staphylococcus aureus by broth dilution technique; type: functional
In short: (§3)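 Broth dilution in Mueller Hinton Broth with compounds predissolved in DMSO (at most 1% v/v). Final concentrations ranged from 100 to 0.0015, and the inoculum was 5.10⁴ bacteria/mL. Plates were incubated at 37 °C for 24 h. MIC was taken as the lowest concentration giving complete growth inhibition.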

Streptococcus pyogenes = assay: Antimicrobial activity against Streptococcus pyogenes by broth dilution technique; type: functional
In short: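 Tryptose Phosphate Broth dilution. Compounds are dissolved in DMSO, with DMSO at most 1% v/v final. MIC is taken as the lowest concentration with complete growth inhibition.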

[6] = tested on: Staphylococcus epidermidis; assay: Antimicrobial activity against penicillin-resistant Staphylococcus epidermidis by broth dilution technique; type: functional; in short: as §3
[7] = tested on: Staphylococcus haemolyticus; assay: Antimicrobial activity against Staphylococcus haemolyticus by broth dilution technique; type: functional; in short: as §1
Escherichia coli = assay: Antimicrobial activity against Escherichia coli SPA27 upto 100 ug/ml by broth dilution technique; type: functional, organism-based; in short: as §1
Bacillus thuringiensis = assay: Antimicrobial activity against Bacillus thuringiensis var. kurstaki BGSC 4D1 by broth dilution technique; type: functional; details: serovar kurstaki; in short: as §1
Aspergillus niger [8] = assay: Antimicrobial activity against Aspergillus niger ATCC 6275 upto 100 ug/ml by broth dilution technique; type: functional, organism-based; in short: as §2
Candida tropicalis [9] = assay: Antimicrobial activity against Candida tropicalis ATCC 1369 by broth dilution technique; type: functional; in short: as §2
Aspergillus niger [10] = assay: Antimicrobial activity against Aspergillus niger ATCC 6275 by broth dilution technique; type: functional; in short: as §2
Saccharomyces cerevisiae [11] = assay: Antimicrobial activity against Saccharomyces cerevisiae ATCC 9763 by broth dilution technique; type: functional; in short: as §2

SMILES	MIC (Micrococcus luteus) [µg/mL]	MIC (Streptococcus agalactiae) [µg/mL]	MIC (Enterococcus faecalis) [µg/mL]	Activity (Saccharomyces cerevisiae [1])	MIC (Staphylococcus aureus [2]) [µg/mL]	MIC (Priestia megaterium) [µg/mL]	MIC (Haemophilus influenzae) [µg/mL]	MIC [3] [µg/mL]	MIC (Bacillus subtilis) [µg/mL]	MIC (Enterococcus faecium) [µg/mL]	Activity (Candida tropicalis [4])	MIC (Staphylococcus aureus [5]) [µg/mL]	MIC (Streptococcus pyogenes) [µg/mL]	MIC [6] [µg/mL]	MIC [7] [µg/mL]	Activity (Escherichia coli)	MIC (Bacillus thuringiensis) [µg/mL]	Activity (Aspergillus niger [8])	further results
O=C1N/C(=N\c2nccs2)S/C1=C\c1ccc([N+](=O)[O-])cc1	3 (≈ 9.03 µM)	1.5 (≈ 4.51 µM)	> 100	inactive	3 (≈ 9.03 µM)	0.7 (≈ 2.11 µM)	0.3 (≈ 0.903 µM)	6 (≈ 18.1 µM)	1.5 (≈ 4.51 µM)	> 100	inactive	1.5 (≈ 4.51 µM)	> 100	6 (≈ 18.1 µM)	6 (≈ 18.1 µM)	inactive	1.5 (≈ 4.51 µM)	inactive	
O=C1N/C(=N\c2nc3ccccc3s2)S/C1=C\c1ccccc1Cl	12 (≈ 32.3 µM)	> 100	> 100	inactive	12 (≈ 32.3 µM)	12 (≈ 32.3 µM)	> 100	12 (≈ 32.3 µM)	12 (≈ 32.3 µM)	> 100	inactive	12 (≈ 32.3 µM)	25 (≈ 67.2 µM)	25 (≈ 67.2 µM)	> 100	inactive	12 (≈ 32.3 µM)	inactive	
O=C1CS/C(=N/c2nc3ccccc3s2)N1	50 (≈ 201 µM)	> 100	> 100		25 (≈ 100 µM)	25 (≈ 100 µM)	0.7 (≈ 2.81 µM)	100 (≈ 401 µM)	12 (≈ 48.1 µM)	> 100		25 (≈ 100 µM)	> 100	100 (≈ 401 µM)	50 (≈ 201 µM)		25 (≈ 100 µM)		MIC (Candida tropicalis [9]): 50 µg/mL (≈ 201 µM); MIC (Aspergillus niger [10]): 25 µg/mL (≈ 100 µM); MIC (Saccharomyces cerevisiae [11]): 50 µg/mL (≈ 201 µM)
CC1(C)S[C@@H]2[C@H](NC(=O)[C@H](N)c3ccccc3)C(=O)N2[C@H]1C(=O)O [AMPICILLIN]	0.0015 (≈ 0.00429 µM)	0.03 (≈ 0.0859 µM)	0.7 (≈ 2 µM)	inactive	0.07 (≈ 0.2 µM)	0.07 (≈ 0.2 µM)	0.07 (≈ 0.2 µM)	3 (≈ 8.59 µM)	0.007 (≈ 0.02 µM)	100 (≈ 286 µM)	inactive	25 (≈ 71.5 µM)	0.007 (≈ 0.02 µM)	25 (≈ 71.5 µM)	0.03 (≈ 0.0859 µM)	inactive	50 (≈ 143 µM)	inactive	
O=C1N/C(=N\c2nc3ccccc3s2)S/C1=C\c1ccc(Cl)cc1	12 (≈ 32.3 µM)	> 100	100 (≈ 269 µM)	inactive	> 100	12 (≈ 32.3 µM)	> 100	12 (≈ 32.3 µM)	12 (≈ 32.3 µM)	> 100	inactive	> 100	> 100	12 (≈ 32.3 µM)	100 (≈ 269 µM)	inactive	6 (≈ 16.1 µM)	inactive	
O=C1N/C(=N\c2nc3ccccc3s2)S/C1=C\c1cccc([N+](=O)[O-])c1	6 (≈ 15.7 µM)	> 100	> 100	inactive	6 (≈ 15.7 µM)	12 (≈ 31.4 µM)	> 100	6 (≈ 15.7 µM)	12 (≈ 31.4 µM)	> 100	inactive	6 (≈ 15.7 µM)	> 100	6 (≈ 15.7 µM)	> 100	inactive	6 (≈ 15.7 µM)	inactive	
